# Experimental data gathered from unrelated publications.
# Lines come from different studies, so protocols differ.
# Target: D(4) dopamine receptor (DRD4, Homo sapiens, UniProt P21917)
# Technique: radioligand
# Residues used in one study (P21917 1-419): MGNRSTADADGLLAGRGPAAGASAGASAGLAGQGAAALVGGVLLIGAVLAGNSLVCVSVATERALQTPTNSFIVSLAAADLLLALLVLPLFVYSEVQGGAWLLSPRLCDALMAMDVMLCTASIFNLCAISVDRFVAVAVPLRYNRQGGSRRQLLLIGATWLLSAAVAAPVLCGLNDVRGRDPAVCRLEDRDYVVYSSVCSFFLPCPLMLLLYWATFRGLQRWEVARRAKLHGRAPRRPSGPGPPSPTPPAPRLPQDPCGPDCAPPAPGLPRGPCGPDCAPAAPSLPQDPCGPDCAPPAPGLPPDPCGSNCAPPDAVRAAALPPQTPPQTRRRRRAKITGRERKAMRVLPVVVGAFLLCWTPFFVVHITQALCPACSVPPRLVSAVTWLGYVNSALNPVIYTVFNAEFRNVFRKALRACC
SMILES,assay,Ki
O=C1c2ccccc2CCCN1CCCCN1CCN(c2ccccn2)CC1,ligand displacement,6.5 nM
CCN(CC)c1ccc(C2Nc3ccc(C(=O)c4ccccc4)cc3NC3=C2C(=O)CC(C)(C)C3)cc1 (centres unmarked),cell-free assay,1530 nM
CCCCCCCNCCCc1ccccc1,ligand displacement,390 nM
Oc1ccc(CCC2=NCCN2CCc2ccccc2)cc1,ligand displacement,> 10000 nM
Cc1ccc(OC[C@@H]2CN(CCN3CCc4ccccc43)CCO2)cn1,ligand displacement,503 nM
CCOc1c(O)cc(Br)c2c1CN1CCc3cc(OCC(F)F)c(O)cc3[C@@H]1C2,cell-free assay,2720 nM
CCCCCCCCCCCCNCCCc1ccc([N+](=O)[O-])cc1,ligand displacement,1800 nM
Oc1cccc(CCC2=NCCN2CCc2ccccc2)c1,ligand displacement,589 nM
CCCCN1CCC(COC(=O)c2ccc(N)c(OCF)c2)CC1,cell-free assay,> 10000 nM
COc1ccc2c(c1)C(=O)N(CCCN1CCN(c3ccccc3OC)CC1)C2,ligand displacement,8.4 nM
c1ccc(CCC2=NCCN2CCc2ccccc2)cc1,ligand displacement,758 nM
